MT1-MMP act inh = inhibitors of human MT1-MMP activation; P50281; HT1080 RFP-PRO-GFP cells, GFP/RFP ratio fluorescence, overnight; percent of plate control window, DMSO zero; GFP/RFP ratio change, % at 20 µM; 0.061% of 360,000 active;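 active means GFP/RFP ratio change of at least 30% with cell ATP level not reduced by more than half and red fluorescence within 50% of control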
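Assay system: HT1080 cells carrying an RFP-PRO-GFP reporter | Dosing: Single dose of 20 µM compound, 1% DMSO final | Incubation: Cells overnight before dosing, compound overnight, 37 °C, 5% CO2 | Evaluation: GFP/RFP fluorescence ratio | Control set: DMSO and RFP-L50D-GFP cell wells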
GRIN3A LBD mod = modulates the human NR3A ligand-binding domain; NR3A LBD differential scanning fluorimetry, Tm shift; 0% = protein alone, 100% = glycine-bound protein; Tm shift relative to glycine control, % at 25 µM; 2.5% of 340,000 active; AID 1259313;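 active means melting temperature shift of at least 10% of the positive control shift, at one fixed dose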
SKN-1 inh = C. elegans SKN-1 inhibition; 0.49% of 360,000 active; AID 624304; C. elegans VP596 Pgst-4::GFP/RFP ratio, acrylamide-induced, 24 h; inhibition, % at 21.8 µM;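 active means interference check ratio from 0.5 to 1.5 plus GFP to RFP signal ratio inhibition reaching or exceeding a fixed threshold, cut at about 30% in these data, passing the limit was not always enough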
MPTP block = permeability transition pore inhibition. isolated mouse mitochondria, Ca2+ swelling absorbance, 30 min. inhibition, % at 10 µM. 1.4% of 360,000 active;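 active means inhibition of 50% or more, scaled per plate between neutral and stimulator controls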
ADAM17 inh = inhibitors of human ADAM17. AID 720648. recombinant ADAM17, EDANS/DABCYL FRET peptide cleavage. inhibition, % at 6.95 µM. 0.83% of 370,000 active. P78536;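 active means inhibition above the mean of compounds lying between control limits plus 3 SD, set per campaign, cut at about 8.5% in these data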
ADAM10 inh = ADAM10 inhibition, QFRET primary screen; O14672; recombinant ADAM10, EDANS/DABCYL FRET peptide cleavage, 3 h; inhibition, % at 7 µM; 0.62% of 370,000 active; AID 720582;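 active means inhibition above a per-campaign cutoff equal to the mean of compounds falling between control-based bounds plus 3 SD, cut at about 20% in these data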
Target sequence (O14672 214-748 limits assumed): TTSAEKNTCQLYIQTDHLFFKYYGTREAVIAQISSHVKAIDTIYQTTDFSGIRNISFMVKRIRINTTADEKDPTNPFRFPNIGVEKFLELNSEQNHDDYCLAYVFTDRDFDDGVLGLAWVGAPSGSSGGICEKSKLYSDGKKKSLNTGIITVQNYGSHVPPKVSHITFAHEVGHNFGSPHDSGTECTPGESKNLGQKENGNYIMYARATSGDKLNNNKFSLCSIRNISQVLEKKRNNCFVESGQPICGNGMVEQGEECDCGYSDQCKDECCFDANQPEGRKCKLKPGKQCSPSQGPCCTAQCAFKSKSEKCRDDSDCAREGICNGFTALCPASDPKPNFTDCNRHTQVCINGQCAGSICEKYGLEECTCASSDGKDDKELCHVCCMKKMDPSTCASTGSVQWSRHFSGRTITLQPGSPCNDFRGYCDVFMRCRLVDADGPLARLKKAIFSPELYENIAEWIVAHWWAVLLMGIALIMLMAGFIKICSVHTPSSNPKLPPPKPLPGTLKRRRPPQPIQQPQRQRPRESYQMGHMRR
Numbers stand for hits; - = inactive; . = not tested or not shown. Hits are enriched below; roughly 4.7% of the tested compounds scored in any of these assays.

SMILES | MT1-MMP act inh | GRIN3A LBD mod | SKN-1 inh | MPTP block | ADAM17 inh | ADAM10 inh
Cn1nc(C(F)(F)F)c(-c2cccc(C(F)(F)F)c2)c1NC(=O)c1nccnc1C(=O)O | - | - | - | - | - | -
CCOC(=O)c1c(S(=O)(=O)Nc2ccccc2OCC)c(C)n(C)c1C | - | - | - | - | - | -
O=C1CC(SC(=Nc2ccccc2)Nc2ccccc2)C(=O)N1c1ccc(Cl)c(Cl)c1 (stereo not drawn) | - | - | - | - | - | -
COc1ccc(NC(=O)CC2C(=O)N(c3ccc(Cl)cc3)C(=S)N2NC(=O)c2cccc(F)c2)cc1 (stereo not drawn) | - | 16 | - | - | - | -
CCOC(=O)c1c(NC(=O)CSc2ncn[nH]2)sc(C(=O)N(C)C)c1C | - | - | - | - | - | -
O=C(Nc1ccc(Cl)cn1)c1ccccc1F | - | - | 59.0 | - | - | -
Cc1nc(C(=O)NNC(=O)c2ccc(Cl)cc2)cs1 | - | - | - | - | - | -
COc1cc(OC)cc(C(=O)NNC(=O)c2cc(=O)[nH]c3ccccc23)c1 | - | - | - | - | - | -
COc1ccc(NC(=O)CC2C(=O)N(c3ccc(Cl)cc3)C(=S)N2CCc2ccncc2)cc1 (stereo not drawn) | - | 10 | - | - | . | .
Cn1c2ccccc2c2cc(C(=O)OCC(=O)N3CC(=O)Nc4ccccc43)sc21 | - | - | 46 | - | - | -
N#CC1CC(c2ccccc2)Nc2cc(Cl)ccc2N1 (stereo not drawn) | - | 13.5 | - | - | - | -
CCN(CC)C(=O)c1cccc(-c2csc(C(O)c3ccccc3)n2)c1 (stereo not drawn) | - | . | - | - | - | -
O=C(Nc1ccccc1)NC1CCCCCCC1 | - | - | - | - | - | -
Cc1cc(NC(=O)C(C)SCC(=O)O)no1 (stereo not drawn) | - | - | - | - | - | -
COc1cccc(S(=O)(=O)N(C)C[C@@H]2Oc3cc(Br)ccc3S(=O)(=O)N([C@@H](C)CO)C[C@@H]2C)c1 | - | . | - | - | - | -
COc1ccc(NC(=O)c2cc(-c3ccccc3Cl)on2)cc1OC | - | - | - | - | - | -
O=C(O)CSc1nnnn1-c1ccc2c(c1)OCCO2 | - | - | - | - | - | -
Brc1cccc(-c2nc3ccc(Br)cn3c2Cc2ccsc2)c1 | - | . | 47 | - | - | -
CC1CCN(S(=O)(=O)c2ccc(NC(=O)C3CCCCC3C(=O)O)cc2)CC1 (stereo not drawn) | - | 11 | - | - | . | .
CC(C)CS(=O)(=O)C1=NN2C(=N)/C(=C\c3ccc(OC(=O)c4ccco4)cc3)C(=O)N=C2S1 | - | - | - | - | - | -
CCOc1ccc(Br)cc1S(=O)(=O)Nc1ccc(C(=O)Nc2ccccc2OC)cc1 | - | 16 | - | - | - | -
COc1ccc(CC(=O)NC(=S)Nc2ccc(S(N)(=O)=O)cc2)cc1 | - | - | - | - | - | -
CCCCCSc1nc(N2CCOCC2)c2c(c1C#N)CC(C)(C)OC2 | - | 23.2 | - | - | - | -
O=C(Nc1cccnc1)c1c(O)c2cccc3c2n(c1=O)CC3 | - | - | 38.1 | - | - | -
Cc1ccc(OCC(=O)NNC(=O)C(C)Sc2ncnc3sc(C)c(C)c23)cc1 (stereo not drawn) | - | - | - | - | - | -
SMILES | MT1-MMP act inh | GRIN3A LBD mod | SKN-1 inh | MPTP block | ADAM17 inh | ADAM10 inh
CCOC(=O)c1c(-c2ccc(OC)cc2)oc2cc(Br)c(O)cc12 | - | 13 | - | - | - | -
COc1ccccc1C(=O)NC1CCCCN(C)C1=O (stereo not drawn) | . | . | . | . | - | -
COc1ccc(Nc2nc(N)c([N+](=O)[O-])c(NCCO)n2)cc1 | - | - | - | - | - | -
CCCOc1ccccc1-c1nc2c([nH]1)c(=O)[nH]c(=O)n2C | - | - | - | - | - | -
COc1cc(NC(=O)c2cc(-c3cccnc3)nc3ccc(Br)cc23)cc(OC)c1 | - | 10.1 | - | - | - | -
COc1ccc(C(CNC(=O)c2ccc(Cl)c(S(=O)(=O)N3CCCC3)c2)N2CCCC2)cc1 (stereo not drawn) | - | - | - | - | - | -
Cc1ccc(NC(=O)c2cc(-c3ccco3)on2)cc1C | - | - | 36 | - | - | -
CCOc1ccc(NC(=O)C(C)Oc2ccccc2C(=O)Nc2cccc(Cl)c2Cl)cc1 (stereo not drawn) | - | 12 | - | - | - | -
Cc1ccc(OCC(=O)N/N=C/c2c[nH]c3ccccc23)c([N+](=O)[O-])c1 | - | 23.7 | - | - | - | -
COc1cccc(NC(=S)NN2CCN(C)CC2)c1 | - | 12 | - | - | - | -
Cc1ccc(/C=C/C(=O)N2CCN(c3cccc(C(F)(F)F)c3)CC2)cc1 | - | 21 | - | - | - | -
N#CCCNCC1(c2ccccc2)CCCC1 | - | - | - | - | - | -
O=C(/C=C/c1cccs1)Nc1nc(-c2ccccc2)cs1 | - | 17 | - | - | - | -
C/C(CC(=O)NCc1ccco1)=N\NC(=O)Cc1ccc(-c2ccccc2)cc1 | - | - | - | - | - | -
Cc1ccc(S(=O)(=O)N(CCC(=O)NCc2ccccc2F)c2ccccc2)cc1 | - | - | - | - | - | -
Cc1ccc(S(=O)(=O)Nc2ccc(N(C)C)cc2)cc1 | - | - | - | - | - | -
NC(=O)c1ncn([C@@H]2O[C@H](CNCc3ccccc3C#Cc3ccccc3)[C@@H](O)[C@H]2O)n1 | - | 11 | - | - | - | -
COC(=O)c1[nH]c2ccc(F)cc2c1NC(=O)C1=COCCO1 | - | 17 | - | - | - | -
O=C(COc1ccc(S(=O)(=O)N2CCOCC2)cc1)Nc1cccc([N+](=O)[O-])c1 | - | 19 | - | - | - | -
O=C(CCSc1ccc(Br)cc1)c1ccc(O)cc1 | - | 12 | - | - | - | -
CCC1(c2ccc(F)cc2)NC(=O)N(CC(=O)Nc2ccc(-c3nc4ccc(C)cc4s3)cc2)C1=O (stereo not drawn) | - | 10.7 | - | - | - | -
Cc1ccc(C2NC(=NCc3ccccc3)Nc3nc(C)cc(=O)n32)cc1 (stereo not drawn) | - | - | - | - | - | -
O=C(N/N=C/c1ccc(O)cc1)c1cc(-c2ccccc2)nc2ccccc12 | - | 13 | - | - | - | -
C(/C=C/c1ccco1)=N/N1CCN(c2ccccc2)CC1 | - | - | 59 | - | - | -
O=C(Nc1ccc(Cl)cn1)c1ccc(-c2cc(Cl)ccc2Cl)o1 | - | 16.4 | - | - | - | -
C(=C\c1ccccc1)/CNn1cnnc1 | - | - | - | - | - | -
Cc1ccccc1NC(=O)C1(NC(=O)c2cccc(N3C(=O)CSC3c3ccccc3)c2)CCCCC1 (stereo not drawn) | - | - | - | - | - | -
COc1ccc(C)cc1NC(=S)NNC(=O)c1ccccc1Cl | - | - | - | - | - | -
